Results reported in ChEMBL document CHEMBL4706564 (Eur J Med Chem, 2020).
pIC50: −log10 of the molar value.

Experiments:
Influenza A virus = assay: Antiviral activity against Influenza A virus (H1N1); type: functional, organism-based
[1] = Cytotoxicity against human HEK293T cells incubated for 48 hrs by MTT assay; type: cell-based, HEK-293T; details: HEK293T cells
Summary of the method: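 HEK293T cells at 10⁵ cells/ml were added to two-fold compound dilutions in 10% DMEM and incubated 48 h at 37 °C, 5% CO2. MTT (5 mg/ml stock in PBS, 1/10 volume) was added for 2 h, and formazan was dissolved in DMSO before reading optical density. Each concentration was run in triplicate. CC50 was the concentration giving 50% cell death, or halving OD versus control.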

in vitro = details: human, HEK293T cells
cells [2] = type: cell-based, HEK293T; details: Vesicular stomatitis virus, HEK-293T
cells [3] = type: cell-based, Ebolavirus, HEK293T; details: Orthoebolavirus, Mayinga, HEK-293T
Marburgvirus = assay: Antiviral activity against MARV Popp infected in African green monkey Vero cells assessed as inhibition of viral infection by measuring reduction in virus-induced cytotoxicity incubated for 10 days by neutral red dye based colorimetric analysis; type: functional, organism-based; details: Orthomarburgvirus, Popp, Vero, 240 h; read-out: IC50
Zaire ebolavirus = assay: Antiviral activity against Zaire ebolavirus infected in African green monkey Vero cells assessed as inhibition of viral infection by measuring […] incubated for 10 days by neutral red dye based colorimetric analysis; type: functional, organism-based; details: vero
[4] = Cytotoxicity against African green monkey Vero cells assessed as reduction in cell survival incubated for 10 days by neutral red dye based colorimetric analysis; details: chlorocebus sabaeus, Vero cells; time 10 day
Summary of the method: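 Confluent Vero monolayers received six concentrations from 3-fold serial dilutions in DMEM of DMSO-dissolved compound, plus medium without virus. After 10 days at 37 °C, 5% CO2, cells were stained with neutral red and read at 490 nm. CC50 came from a 4-parameter fit, with at least 3 analyses per compound.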

SMILES	pIC50 (Influenza A virus)	CC50 at 48 h [1] [µM]	selectivity ratio (in vitro)	pIC50 (cells [2])	pIC50 (cells [3])	pIC50 (Marburgvirus)	IC50 (Zaire ebolavirus)	CC50 at 240 h [4] [µM]
CC1(C)[C@@H]2CC[C@@]1(C)/C(=N/CCO)C2	5.29							
CC1(C)[C@H]2CC[C@]1(C)[C@H](OC(=O)CN1CCOCC1)C2		327	13	3.54	4.60			
CCN1CCN(CCC(=O)O[C@@H]2C[C@@H]3CC[C@@]2(C)C3(C)C)CC1		264		4.09	5.80	4.75	Not Active	19.2
CN1CCN(CC(=O)O[C@@H]2C[C@@H]3CC[C@@]2(C)C3(C)C)CC1		312	46	3.31	5.17			
CC1CCN(CC(=O)O[C@@H]2C[C@@H]3CC[C@@]2(C)C3(C)C)CC1		71.6	8	4.46	5.07			
CCN1CCN(CC(=O)O[C@@H]2C[C@@H]3CC[C@@]2(C)C3(C)C)CC1		130	80	3.58	5.80			
CCOC(=O)N1CCN(CC(=O)O[C@@H]2C[C@@H]3CC[C@@]2(C)C3(C)C)CC1		227	11	3.95	4.70			
CC1CCN(CCC(=O)N[C@@H]2C[C@H]3CC[C@]2(C)C3(C)C)CC1		93.6	36	4.03	5.59			
CC1(C)[C@H]2CC[C@]1(C)[C@H](OC(=O)CN1CCCCC1)C2		141	9	3.91	4.80			
CCOC(=O)N1CCN(CCC(=O)O[C@@H]2C[C@@H]3CC[C@@]2(C)C3(C)C)CC1		110	4		4.55			
CC1CCN(CC(=O)N[C@@H]2C[C@H]3CC[C@]2(C)C3(C)C)CC1		78		4.11	4.57			
CN(C)CCCC(=O)O[C@@H]1C[C@@H]2CC[C@@]1(C)C2(C)C		101	67		5.82			
CC1CCN(CC(=O)O[C@@H]2C[C@H]3CC[C@]2(C)C3(C)C)CC1		34.1	11		5.51			
CC1(C)[C@H]2CC[C@]1(C)[C@H](OC(=O)CN1CCN(CCO)CC1)C2		296	21	3.40	4.86			
CC1(C)[C@H]2CC[C@]1(C)[C@H](OC(=O)CCN1CCCCCC1)C2		182	36	3.72	5.29			
CC1CCN(CCCC(=O)O[C@@H]2C[C@@H]3CC[C@@]2(C)C3(C)C)CC1		171		3.56	5.03			
CN1CCN(CC(=O)N[C@@H]2C[C@H]3CC[C@]2(C)C3(C)C)CC1		853	64	3.07	4.88			
CCOC(=O)N1CCN(CCCC(=O)O[C@@H]2C[C@@H]3CC[C@@]2(C)C3(C)C)CC1		60.4	23	4.31	5.59			
CCN(CC)CCC(=O)O[C@@H]1C[C@@H]2CC[C@@]1(C)C2(C)C		327	26	3.39	4.91			
CC1CCN(CCCC(=O)N[C@@H]2C[C@H]3CC[C@]2(C)C3(C)C)CC1		142	41	3.85	5.47			
CCN1CCN(CCCC(=O)N[C@@H]2C[C@H]3CC[C@]2(C)C3(C)C)CC1		268	129	3.57	5.68			
CC1(C)[C@H]2CC[C@]1(C)[C@H](OC(=O)CN1CCCCCC1)C2		71.6	70		6.00			
CC1(C)[C@@H]2CC[C@@]1(C)[C@H](OC(=O)CN1CCCCC1)C2		80.5	28		5.54			
CC1(C)[C@H]2CC[C@]1(C)[C@H](OC(=O)CN1CCN(Cc3ccccc3)CC1)C2		59.4	44	4.40	5.89			
CC1(C)[C@H]2CC[C@]1(C)[C@H](OC(=O)CCCN1CCCCCC1)C2		62.2	250		6.70			
CN(C)CC(=O)O[C@@H]1C[C@@H]2CC[C@@]1(C)C2(C)C		389	2	3.28	3.60			

SMILES	pIC50 (Influenza A virus)	CC50 at 48 h [1] [µM]	selectivity ratio (in vitro)	pIC50 (cells [2])	pIC50 (cells [3])	pIC50 (Marburgvirus)	IC50 (Zaire ebolavirus)	CC50 at 240 h [4] [µM]
CC1CCN(CCCCC(=O)O[C@@H]2C[C@@H]3CC[C@@]2(C)C3(C)C)CC1		73	408	4.08	6.70			
CCN1CCN(CCC(=O)N[C@@H]2C[C@H]3CC[C@]2(C)C3(C)C)CC1		565	908	3.25	6.22			
CC1(C)[C@@H]2CC[C@@]1(C)[C@H](NC(=O)CCCN1CCOCC1)C2		172	18	3.76	5.03			
CC1(C)[C@@H]2CC[C@@]1(C)[C@H](NC(=O)CN1CCOCC1)C2		838	147	3.08	5.24			
CC1(C)[C@H]2CC[C@]1(C)[C@H](OC(=O)CCCN1CCN(CCN)CC1)C2		71.1	125	4.30	6.22			
CN1CCN(CCCC(=O)O[C@@H]2C[C@@H]3CC[C@@]2(C)C3(C)C)CC1		99.2		4.01	6.22			
CC1(C)[C@H]2CC[C@]1(C)[C@H](OC(=O)CCCCN1CCCCC1)C2		101	162	3.98	6.22			
CC1(C)[C@H]2CC[C@]1(C)[C@H](OC(=O)CCCN1CCN(CCO)CC1)C2		224	658	3.72	6.52			
CC1(C)[C@H]2CC[C@]1(C)[C@H](OC(=O)CCCN1CCCCC1)C2		74.8	230	4.30	6.52			
CC1(C)[C@H]2CC[C@]1(C)[C@H](OC(=O)CCN1CCN(Cc3ccccc3)CC1)C2		39	150	4.57	6.52			
CN1CCN(CCCC(=O)N[C@@H]2C[C@H]3CC[C@]2(C)C3(C)C)CC1		475	191	3.32	5.60			
CC1(C)[C@H]2CC[C@]1(C)[C@H](OC(=O)CCCN1CCOCC1)C2		210	33	3.54	5.19			
CCN1CCN(CC(=O)N[C@@H]2C[C@H]3CC[C@]2(C)C3(C)C)CC1		660	78	3.18	5.07			
CCN(CC)CCCC(=O)O[C@@H]1C[C@@H]2CC[C@@]1(C)C2(C)C		166	490	3.71	6.52			
CN(C)CCC(=O)O[C@@H]1C[C@@H]2CC[C@@]1(C)C2(C)C		505	17		4.52			
CC1(C)[C@H]2CC[C@]1(C)[C@@H](OC(=O)CN1CCCCC1)C2		89.5	25		5.44			
CN1CCN(CCC(=O)N[C@@H]2C[C@H]3CC[C@]2(C)C3(C)C)CC1		486	187	3.31	5.59			
CC1(C)[C@H]2CC[C@]1(C)[C@H](OC(=O)CN1CCN(CCN)CC1)C2		247	114	4.62	5.66			
CCN1CCN(CCCC(=O)O[C@@H]2C[C@@H]3CC[C@@]2(C)C3(C)C)CC1		131	880	3.78	7.00			
CCN(CC)CC(=O)O[C@@H]1C[C@@H]2CC[C@@]1(C)C2(C)C		344	61	3.25	5.25			
CC1(C)[C@H]2CC[C@]1(C)[C@H](OC(=O)CCN1CCN(CCO)CC1)C2		272	153	3.59	5.74			
CC1(C)[C@@H]2CC[C@@]1(C)[C@H](NC(=O)CCN1CCOCC1)C2		312		3.51	4.66			
CC1CCN(CC(=O)O[C@H]2C[C@@H]3CC[C@@]2(C)C3(C)C)CC1		34.1	8		5.36			
CC1(C)[C@H]2CC[C@]1(C)[C@H](OC(=O)CCCN1CCN(Cc3ccccc3)CC1)C2		30.1	100	4.59	6.52			
CN[C@H]1CC[C@@H](c2ccc(Cl)c(Cl)c2)c2ccccc21 [SERTRALINE]		408						
